# The sample as a whole holds a higher share of hits than the screen did.
# Lmaj promast: reduces viability of Leishmania major promastigotes; resazurin fluorescence viability; inhibition, % at 10 µM; actives 9% (n = 200,000); in the data active = inhibition above about 50%;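 also: promastigotes grown with compound for 44 hours at 28 °C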
# T cruzi inh: T. cruzi replication inhibition; inhibition, % (concentration not given with the values); AID 1885; T. cruzi beta-gal in NIH3T3, luminescence, 90 h; actives 1.4% (n = 300,000);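 active = mean inhibition across valid replicates above about 55%, limit read from the data; inconclusive = mean below that limit but half or more replicates reach it; inactive = mean below it, under half of replicates reach it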;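 also: signal also drops with host cell toxicity which is not excluded here; higher percent means less beta-gal luminescence so fewer parasites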
#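 Material: NIH/3T3 host cells with β-galactosidase reporter T. cruzi; Input: 5,000 host fibroblasts per well; Medium: DMEM, 2% fetal bovine serum; Compound: 50 nL DMSO compound solution per well; Schedule: 3 h host attachment, then at least 90 h co-culture; Detection: luminescent β-galactosidase signal after 60 min lysis.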
# HSF1 activator: increases HSF-1 driven luciferase reporter signal | NIH3T3-HGL HSF-1 luciferase reporter, MG132, 8 h; 100% = twice DMSO control signal | activation, % at 9 µM | actives 1.7% (n = 300,000);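 active = mean replicate activation of at least 50% with a set share of replicates each reaching 50%; inconclusive = only one of those two conditions met; inactive = mean below 50% and too few replicates reaching it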
# HSF1 inhib: HSF1 inhibition; actives 0.77% (n = 300,000); AID 2098; activity change, negative = inhibition, % at 7.5 µM (by protocol); NIH3T3-HGL HSE-luciferase, MG132-induced, luminescence 8 h; active compounds read low;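 active = more than half of replicate wells show activity change below -50%, luminescence cut by over half; inconclusive = some wells, but at most half, below -50%; inactive = no replicate well below -50%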;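 also: luciferase reports HSF-1 transcriptional activity via heat shock element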
# Hsp70 act: transcriptional activators of Hsp70; HeLa Hsp70 promoter luciferase reporter, luminescence; scaled: vehicle 0, proteasome-inhibitor control 100%; activation, % at 10 µM; actives 0.04% (n = 200,000); AID 1203;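 active = activation above the mean across all tested compounds plus 3 SD, cutoff set per campaign, cut at about 5.5% in these data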
# A number is an active result; 0 = inactive; ? = inconclusive; - = no result shown.
SMILES,Lmaj promast,T cruzi inh,HSF1 activator,HSF1 inhib,Hsp70 act
COc1ccc2[nH]c3c(N4CCN(Cc5ccc6c(c5)OCO6)CC4)ncnc3c2c1,56,0,0,0,0
CC(=O)N1N=C(c2ccc(Cl)cc2)OC1c1ccc(C(C)C)cc1 (stereo not given),0,0,0,0,0
Cc1nc2cc(-c3cccc(F)c3)nn2c(C)c1CCC(=O)NC(C)CCc1ccco1 (stereo not given),100,0,0,0,0
Cc1ccc(C)c(C(=O)COC(=O)CCN2C(=O)C3C4CCC(C4)C3C2=O)c1 (stereo not given),-,0,0,0,-
O=C(CN1CCN(C2CCCCC2)CC1)Nc1ccccc1-c1ccccc1,58.7,0,0,0,0
COc1ccc(NC(=O)c2ccc(=O)[nH]c2)cc1S(=O)(=O)N1CCCCC1,56,0,0,0,0
Cc1[nH]n2c(=O)c3c(nc2c1-c1ccccc1)CCC3,0,0,0,0,0
CCOC(=O)c1c(NC(=O)C(=O)N/N=C/c2ccccc2OC)sc2c1CCCCC2,0,0,0,0,0
O=C(CCCCN1CCCCC1)c1ccc2c(c1)Cc1ccccc1-2,99.8,71.4,0,0,0
CCC(=O)N1CCN(c2cc(N3CCN(C)CC3)c(F)cc2[N+](=O)[O-])CC1,0,69,0,0,0
Brc1ccc(CSc2nnc(-c3ccco3)o2)cc1,0,0,55.6,0,0
O=[N+]([O-])c1ccc2nc(-[n+]3c(-c4ccccc4)cc(-c4ccccc4)cc3-c3ccccc3)[nH]c2c1,89.1,57.6,0,0,0
CN(C)CCCN(C(=O)c1ccc(Cl)s1)c1nc2cc3c(cc2s1)OCO3,-,?,0,0,-
O=C(O)CCCN=Cc1c(O)c2ccccc2oc1=O,0,0,0,0,0
O=C(N/N=C/c1ccc2c(c1)OCO2)c1ccc2c(c1)OCCO2,0,0,0,-55,0
COc1ccc(NC(=S)N2CCN(Cc3ccc(C)cc3)CC2)cc1,61.8,0,0,0,0
C/C=C/c1ccc(OCCCCN2CC(C)CC(C)C2)c(OC)c1 (stereo not given),0,55,0,0,0
Cc1ccc(NC(=O)C(C)N2C(=O)c3ccccc3C2=O)cc1C (stereo not given),-,0,0,0,-
Cc1ccc(C(=O)N/C(=C\c2cn(S(=O)(=O)N(C)C)c3ccccc23)C(=O)NCCN2CCOCC2)cc1,-,0,0,0,-
CCCCN(C)S(=O)(=O)c1ccc(C(=O)Nc2nnc(-c3cccs3)o2)cc1,99,57,0,0,0
COc1ccc(OC)c(-n2c(=O)c3ccccc3c3ccccc3c2=O)c1,0,0,59,0,0
CC(C)c1nnc(SCC(=O)NC2CCCC2)n1C,-,0,0,0,-
O=C(c1ccc(Cl)cc1)N1CCN(c2ccc([N+](=O)[O-])c(NCc3cccnc3)c2)CC1,84.9,0,0,0,0
CC(C)N1CCN(Cc2ccc(OC3CCCC3)cc2)CC1CCO (stereo not given),-,0,0,0,-
O=C(Cc1ccc([N+](=O)[O-])cc1)Nc1cc(C(F)(F)F)cc(C(F)(F)F)c1,-,70,0,0,-
SMILES,Lmaj promast,T cruzi inh,HSF1 activator,HSF1 inhib,Hsp70 act
O=C(/C=C/Nc1ccc(F)c(F)c1)c1ccc(Br)cc1,0,0,?,0,0
COc1ccc(CC(=O)NNC(=O)c2cccnc2)cc1OC,0,0,0,0,0
CCC(=O)c1cc(F)c(N2CCN(S(=O)(=O)c3ccc(C)cc3)CC2)cc1C,68.8,58.9,0,0,0
O=C1c2cc(N3CCCC3)c([N+](=O)[O-])cc2C(=O)N1c1ccccc1,59.8,0,0,0,0
Oc1[nH]c2ccccc2c1N=Nc1nncc2ccccc12,-,0,0,0,-
O=C(NCc1cccc(Cl)c1)c1ccc(S(=O)(=O)Nc2cccc(C(F)(F)F)c2)cc1,64.4,0,0,0,0
Cc1nc(Cl)c(C(=O)NCc2ccccc2)c(C)c1Cl,0,0,0,0,0
Cc1c(C)n(CC(O)CN2CCCCCC2)c2ccccc12 (stereo not given),99.0,0,0,0,0
CCOC(=O)c1c(NC(=O)C2=C(C)NC(=S)NC2c2ccc(CC)cc2)sc(C)c1C (stereo not given),85.3,0,0,0,0
O=C1OC(/C=C/c2ccccc2)=NC/1=C/C=C/c1ccccc1,0,0,112,0,0
N#Cc1c(NC(=O)COC(=O)c2nccnc2N)sc2c1CCCC2,-,0,0,0,-
O=[N+]([O-])c1ccc(Cl)cc1NCCCN1CCOCC1,59,0,0,0,0
CCOC(=O)C(C)N1C(=O)S/C(=C/c2ccc3c(c2)n(C)c(=O)n3C)C1=O (stereo not given),67.4,0,0,0,0

# Screening results (PubChem)
